# Assay results published in ChEMBL document CHEMBL5058577, “EUbOPEN Chemogenomics Library 2 (Multiplex)” (2022).
# Test system: Fibroblast
# Test: Multiplex assay against human fibroblast
# Format: toxicity, cell-based
# Procedure, shortened: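 Tubulin, mitochondrial-mass and membrane-permeability phenotypes are per cents of healthy-nucleus cells. Cells were gated by CellPathfinder machine learning into Hoechst high-intensity objects or normal cells, normal cells into healthy, pyknosed or fragmented nuclei, and pyknosed cells into mitotic or apoptotic. Before that, live cells stained at seeding with Hoechst33342, BioTracker Green Microtubule Cytoskeleton Dye, MitoTracker Red and Annexin V Alexa Fluor 680 were imaged on a CQ1 microscope at 37°C and 5% CO2 after compound addition.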
# [1] = 12 h, 1 µM, compound concentration 1 uM, replicate 1
# [2] = 12 h, 1 µM, compound concentration 1 uM, replicate 2
# [3] = 12 h, 10 µM, compound concentration 10 uM, replicate 1
# [4] = 12 h, 10 µM, compound concentration 10 uM, replicate 2
# [5] = 24 h, 1 µM, compound concentration 1 uM, replicate 1
# [6] = 24 h, 1 µM, compound concentration 1 uM, replicate 2
# [7] = 24 h, 10 µM, compound concentration 10 uM, replicate 1
# [8] = 24 h, 10 µM, compound concentration 10 uM, replicate 2
# [9] = 48 h, 1 µM, compound concentration 1 uM, replicate 1
# [10] = 48 h, 1 µM, compound concentration 1 uM, replicate 2
# [11] = 48 h, 10 µM, compound concentration 10 uM, replicate 1
# [12] = 48 h, 10 µM, compound concentration 10 uM, replicate 2
smiles,measurement,setting,value
CN(C)CCCc1cc(C(=O)Nc2ccc(-c3ccncc3)cc2)ccc1O.Cl.Cl,Population Apoptotic (%),[1],31%
same,Population Fragmented Nuclei (%),[1],15%
same,Population Healthy Nuclei (%),[1],65%
same,Population Hoechst High Intensity Objects (%),[1],4%
same,Population Membrane Permeable-Phenotype (%),[1],0%
same,Population Mitochondria Different-Phenotype (%),[1],7%
same,Population Mitotic Cells (%),[1],68%
same,Population Normal (%),[1],95%
same,Population Pyknosed Nuclei (%),[1],18%
same,Population Tubulin-Different-Phenotype (%),[1],22%
same,Total Cell Count,[1],122
same,Population Apoptotic (%),[2],44%
same,Population Fragmented Nuclei (%),[2],22%
same,Population Healthy Nuclei (%),[2],52%
same,Population Hoechst High Intensity Objects (%),[2],2%
same,Population Membrane Permeable-Phenotype (%),[2],4%
same,Population Mitochondria Different-Phenotype (%),[2],4%
same,Population Mitotic Cells (%),[2],55%
same,Population Normal (%),[2],97%
same,Population Pyknosed Nuclei (%),[2],24%
same,Population Tubulin-Different-Phenotype (%),[2],40%
same,Total Cell Count,[2],120
same,Population Apoptotic (%),[3],68%
same,Population Fragmented Nuclei (%),[3],33%
same,Population Healthy Nuclei (%),[3],58%
same,Population Hoechst High Intensity Objects (%),[3],7%
same,Population Membrane Permeable-Phenotype (%),[3],0%
same,Population Mitochondria Different-Phenotype (%),[3],15%
same,Population Mitotic Cells (%),[3],31%
same,Population Normal (%),[3],92%
same,Population Pyknosed Nuclei (%),[3],7%
same,Population Tubulin-Different-Phenotype (%),[3],43%
same,Total Cell Count,[3],305
same,Population Apoptotic (%),[4],48%
same,Population Fragmented Nuclei (%),[4],31%
same,Population Healthy Nuclei (%),[4],51%
same,Population Hoechst High Intensity Objects (%),[4],4%
same,Population Membrane Permeable-Phenotype (%),[4],4%
same,Population Mitochondria Different-Phenotype (%),[4],6%
same,Population Mitotic Cells (%),[4],51%
same,Population Normal (%),[4],95%
same,Population Pyknosed Nuclei (%),[4],17%
same,Population Tubulin-Different-Phenotype (%),[4],45%
same,Total Cell Count,[4],236
same,Population Apoptotic (%),[5],30%
same,Population Fragmented Nuclei (%),[5],16%
same,Population Healthy Nuclei (%),[5],66%
same,Population Hoechst High Intensity Objects (%),[5],1%
same,Population Membrane Permeable-Phenotype (%),[5],2%
same,Population Mitochondria Different-Phenotype (%),[5],3%
same,Population Mitotic Cells (%),[5],70%
same,Population Normal (%),[5],98%
same,Population Pyknosed Nuclei (%),[5],17%
same,Population Tubulin-Different-Phenotype (%),[5],25%
same,Total Cell Count,[5],119
same,Population Apoptotic (%),[6],37%
same,Population Fragmented Nuclei (%),[6],22%
same,Population Healthy Nuclei (%),[6],50%
same,Population Hoechst High Intensity Objects (%),[6],4%
same,Population Membrane Permeable-Phenotype (%),[6],1%
same,Population Mitochondria Different-Phenotype (%),[6],7%
same,Population Mitotic Cells (%),[6],62%
same,Population Normal (%),[6],95%
same,Population Pyknosed Nuclei (%),[6],27%
same,Population Tubulin-Different-Phenotype (%),[6],45%
same,Total Cell Count,[6],111
same,Population Apoptotic (%),[7],47%
same,Population Fragmented Nuclei (%),[7],30%
same,Population Healthy Nuclei (%),[7],63%
same,Population Hoechst High Intensity Objects (%),[7],6%
same,Population Membrane Permeable-Phenotype (%),[7],0%
same,Population Mitochondria Different-Phenotype (%),[7],11%
same,Population Mitotic Cells (%),[7],52%
same,Population Normal (%),[7],93%
same,Population Pyknosed Nuclei (%),[7],5%
same,Population Tubulin-Different-Phenotype (%),[7],40%
same,Total Cell Count,[7],339
same,Population Apoptotic (%),[8],42%
same,Population Fragmented Nuclei (%),[8],31%
same,Population Healthy Nuclei (%),[8],53%
same,Population Hoechst High Intensity Objects (%),[8],4%
same,Population Membrane Permeable-Phenotype (%),[8],5%
same,Population Mitochondria Different-Phenotype (%),[8],5%
same,Population Mitotic Cells (%),[8],57%
same,Population Normal (%),[8],95%
same,Population Pyknosed Nuclei (%),[8],14%
same,Population Tubulin-Different-Phenotype (%),[8],42%
same,Total Cell Count,[8],242
same,Population Apoptotic (%),[9],62%
same,Population Fragmented Nuclei (%),[9],28%
same,Population Healthy Nuclei (%),[9],59%
same,Population Hoechst High Intensity Objects (%),[9],0%
same,Population Membrane Permeable-Phenotype (%),[9],0%
same,Population Mitochondria Different-Phenotype (%),[9],1%
same,Population Mitotic Cells (%),[9],37%
same,Population Normal (%),[9],99%
same,Population Pyknosed Nuclei (%),[9],12%
same,Population Tubulin-Different-Phenotype (%),[9],29%
same,Total Cell Count,[9],126
same,Population Apoptotic (%),[10],50%
same,Population Fragmented Nuclei (%),[10],23%
same,Population Healthy Nuclei (%),[10],54%
same,Population Hoechst High Intensity Objects (%),[10],8%
same,Population Membrane Permeable-Phenotype (%),[10],1%
same,Population Mitochondria Different-Phenotype (%),[10],5%
same,Population Mitotic Cells (%),[10],50%
same,Population Normal (%),[10],91%
same,Population Pyknosed Nuclei (%),[10],21%
same,Population Tubulin-Different-Phenotype (%),[10],46%
same,Total Cell Count,[10],111
same,Population Apoptotic (%),[11],56%
same,Population Fragmented Nuclei (%),[11],28%
same,Population Healthy Nuclei (%),[11],60%
same,Population Hoechst High Intensity Objects (%),[11],11%
same,Population Membrane Permeable-Phenotype (%),[11],0%
same,Population Mitochondria Different-Phenotype (%),[11],8%
same,Population Mitotic Cells (%),[11],43%
same,Population Normal (%),[11],88%
same,Population Pyknosed Nuclei (%),[11],11%
same,Population Tubulin-Different-Phenotype (%),[11],48%
same,Total Cell Count,[11],321
same,Population Apoptotic (%),[12],51%
same,Population Fragmented Nuclei (%),[12],35%
same,Population Healthy Nuclei (%),[12],53%
same,Population Hoechst High Intensity Objects (%),[12],2%
same,Population Membrane Permeable-Phenotype (%),[12],3%
same,Population Mitochondria Different-Phenotype (%),[12],2%
same,Population Mitotic Cells (%),[12],48%
same,Population Normal (%),[12],97%
same,Population Pyknosed Nuclei (%),[12],10%
same,Population Tubulin-Different-Phenotype (%),[12],39%
same,Total Cell Count,[12],261
